Drawing on BindingDB's records for doi:10.1021/jm049090z (The Bristol-Myers Squibb Pharmaceutical Research Institute, 2005), this text covers EC50 for four compounds.

In this experiment the target is T1, DNA topoisomerase 1 (Homo sapiens, UniProt P11387).
T1 sequence (P11387 whole entry): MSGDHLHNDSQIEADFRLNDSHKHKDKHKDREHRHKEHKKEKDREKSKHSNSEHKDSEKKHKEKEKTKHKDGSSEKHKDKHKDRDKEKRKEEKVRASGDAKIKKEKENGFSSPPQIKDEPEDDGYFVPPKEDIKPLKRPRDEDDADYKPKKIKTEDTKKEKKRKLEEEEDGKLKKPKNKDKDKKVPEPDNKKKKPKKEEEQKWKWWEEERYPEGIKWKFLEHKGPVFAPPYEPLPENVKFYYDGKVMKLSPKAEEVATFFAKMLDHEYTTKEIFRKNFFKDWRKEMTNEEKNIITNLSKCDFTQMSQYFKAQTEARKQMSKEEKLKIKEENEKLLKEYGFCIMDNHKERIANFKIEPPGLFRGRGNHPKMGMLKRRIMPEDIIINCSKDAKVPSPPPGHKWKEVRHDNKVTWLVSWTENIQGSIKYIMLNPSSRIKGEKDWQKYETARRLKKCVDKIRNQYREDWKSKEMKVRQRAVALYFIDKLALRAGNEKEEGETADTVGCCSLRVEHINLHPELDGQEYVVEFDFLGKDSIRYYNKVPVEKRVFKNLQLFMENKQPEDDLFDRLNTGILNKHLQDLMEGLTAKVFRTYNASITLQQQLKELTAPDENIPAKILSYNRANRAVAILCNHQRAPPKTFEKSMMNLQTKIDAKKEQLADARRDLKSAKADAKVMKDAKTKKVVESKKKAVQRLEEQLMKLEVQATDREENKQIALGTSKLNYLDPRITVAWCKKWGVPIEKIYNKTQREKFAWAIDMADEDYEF
In words: Topoisomerase I activity for single-strand breaks in the DNA substrate. In short, it runs like this: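 Topo I-mediated DNA cleavage assay using covalently closed, supercoiled phage PM2 DNA as substrate; read-out is induction of single-strand breaks.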
One may read the EC50 as the concentration at which the effect is half-maximal. The low end stands for a more potent agent, the high end for a less potent agent. In turn, `O=C1NC(=O)c2c1c1c3cc(F)c(F)cc3sc1c1c2c2cc(F)c(F)cc2n1C1OC(CF)C(O)C(O)C1O` (centres undefined) [2,3,9,10-tetrafluoro-13-(6-fluoromethyl-3,4,5-trihydroxytetrahydro-2H-2-pyranyl)-5,6,7,13-tetrahydrobenzo[4,5]thieno[2,3-a]pyrrolo[4,3-c]carbazole-5,7-dione] came in with a half-maximal effective concentration (EC50) of 240 nM.
The same measure for `O=C1NC(=O)c2c1c1c3cc(F)c(F)cc3sc1c1c2c2cc(F)c(F)cc2n1C1OC(CO)C(F)(F)C(O)C1O` (centres undefined) [13-(5,5-difluoro-3,4-dihydroxy-6-hydroxymethyltetrahydro-2H-2-pyranyl)-2,3,9,10-tetrafluoro-5,6,7,13-tetrahydrobenzo[4,5]thieno[2,3-a]pyrrolo[4,3-c]carbazole-5,7-dione]: 80 nM; for `O=C1NC(=O)c2c1c1c3cc(F)c(F)cc3[nH]c1c1c2c2cc(F)c(F)cc2n1C1OC(CF)C(O)C(O)C1O` (centres undefined) [2,3,9,10-tetrafluoro-12-(6-fluoromethyl-3,4,5-trihydroxytetrahydro-2H-2-pyranyl)-6,7,12,13-tetrahydro-5H-indolo[2,3-a]pyrrolo[3,4-c]carbazole-5,7-dione]: 480 nM.
In the case of `O=C1NC(=O)c2c1c1c3cc(F)ccc3[nH]c1c1c2c2cc(F)ccc2n1C1OC(CF)[C@@H](O)C(O)C1O` (some centres undefined) [Name not given], the EC50 was found to be 704 nM.
